Key:
[1] = Clinical safety in phase 1 studies; type: in vivo, human
Method in brief: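 Healthy adult subjects in phase 1 studies received oral single doses, or once-daily doses for up to 14 days, with placebo controls in some parts. They were housed in the clinical pharmacology unit from at least the day before dosing until ≥24 h after the last dose. Treatment-emergent adverse events were recorded and graded for intensity.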

CYP3A4 [2] = details: miricorilant 400 mg once daily as perpetrator
liver fat = details: patients with presumed MASH; cited from earlier work
[3] = Animal and human ADME studies, summary of excretion; type: in vivo; details: animal and human ADME studies (Abstract)
BCRP = target: T1, BCRP (Homo sapiens, UniProt Q9UNQ0); test: DDI perpetrator study: rosuvastatin probe; type: in vivo; details: miricorilant 400 mg once daily as perpetrator
T1 sequence (Q9UNQ0 1-655): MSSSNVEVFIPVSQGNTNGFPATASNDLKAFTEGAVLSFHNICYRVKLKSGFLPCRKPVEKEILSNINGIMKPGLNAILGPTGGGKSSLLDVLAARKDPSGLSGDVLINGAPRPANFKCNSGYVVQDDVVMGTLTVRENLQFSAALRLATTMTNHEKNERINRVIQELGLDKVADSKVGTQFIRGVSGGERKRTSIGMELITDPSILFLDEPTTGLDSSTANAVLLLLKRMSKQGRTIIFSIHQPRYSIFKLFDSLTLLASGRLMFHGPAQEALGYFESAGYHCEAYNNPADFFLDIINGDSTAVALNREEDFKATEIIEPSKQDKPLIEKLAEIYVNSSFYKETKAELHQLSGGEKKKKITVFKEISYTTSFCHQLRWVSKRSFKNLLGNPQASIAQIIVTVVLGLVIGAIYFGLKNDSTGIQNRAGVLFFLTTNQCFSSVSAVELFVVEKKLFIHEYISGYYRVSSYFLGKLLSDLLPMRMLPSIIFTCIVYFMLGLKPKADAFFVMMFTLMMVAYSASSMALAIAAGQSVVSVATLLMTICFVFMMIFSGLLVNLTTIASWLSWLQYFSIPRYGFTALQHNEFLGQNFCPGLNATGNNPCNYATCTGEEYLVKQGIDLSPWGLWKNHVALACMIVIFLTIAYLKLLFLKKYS

CYP3A4 [4] = target: CYP3A4 (Homo sapiens, UniProt P08684); test: biochemical; type: in vitro ADME
[5] = repeated once‐daily dosing for up to 14 days
[6] = single‐dose studies, healthy subjects

Sequence of CYP3A4 (Homo sapiens, UniProt P08684) (P08684 whole entry): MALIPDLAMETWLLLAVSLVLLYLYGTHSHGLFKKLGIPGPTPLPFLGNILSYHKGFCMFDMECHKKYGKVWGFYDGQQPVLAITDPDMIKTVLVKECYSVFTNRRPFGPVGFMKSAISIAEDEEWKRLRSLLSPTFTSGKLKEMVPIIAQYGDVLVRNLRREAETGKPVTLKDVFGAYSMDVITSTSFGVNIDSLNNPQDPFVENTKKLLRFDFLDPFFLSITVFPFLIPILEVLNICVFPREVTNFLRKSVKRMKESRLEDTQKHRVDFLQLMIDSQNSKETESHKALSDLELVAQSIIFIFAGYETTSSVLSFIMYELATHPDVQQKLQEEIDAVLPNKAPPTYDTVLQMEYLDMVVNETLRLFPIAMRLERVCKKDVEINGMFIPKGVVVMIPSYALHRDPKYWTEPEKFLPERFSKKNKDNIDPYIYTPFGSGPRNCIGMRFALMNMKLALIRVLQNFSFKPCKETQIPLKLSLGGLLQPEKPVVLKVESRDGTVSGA

SMILES: O=c1[nH]c(=O)c(Cc2cccc(C(F)(F)F)c2)c([C@H]2CC[C@H](c3ccccc3)CC2)[nH]1 [miricorilant]
- overall safety and tolerability ([1]; phase 1 studies): safe and well‐tolerated
- intensity of TEAEs [1, 5]: mild or moderate
- most commonly reported TEAE [1, 5]: headache
- deaths or serious adverse events ([1]; repeated‐dose studies): no deaths or treatment‐emergent serious adverse events
- discontinuation due to TEAEs [1, 6]: No subjects
- intensity of TEAEs [1, 6]: mild or moderate
- most commonly reported TEAE [1, 6]: headache
- clinical inhibition of CYP3A4 (CYP3A4 [2]): does not inhibit
- effect on liver fat (liver fat): rapid and substantial reduction of liver fat
- total radioactivity recovered in urine [3]: < 5%
- clinical inhibition of BCRP (BCRP): moderate inhibitor
- IC50 (CYP3A4 [4]): 3.4 µM
- time dependence of CYP3A4 inhibition (CYP3A4 [4]): not time dependent

— publication PMC12709667 (Journal of Clinical Pharmacology, 2025)
